The list is not random: actives were taken first. Their share in the collection is about 2.1%.
FGF22 binding: binders of recombinant human FGF22 by thermal shift. Q9HCT0. SYPRO orange fluorescence; percent of sucrose octasulfate shift, DMSO zero. activity (Tm shift, normalised), % at 9.99 µM. 1.5% of 340,000 active;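 active = mean Tm shift, scaled 0 neutral to 100 positive control, at about 1.3% or above, every replicate too, limit read from the data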
Target sequence (Q9HCT0 whole entry, looked up): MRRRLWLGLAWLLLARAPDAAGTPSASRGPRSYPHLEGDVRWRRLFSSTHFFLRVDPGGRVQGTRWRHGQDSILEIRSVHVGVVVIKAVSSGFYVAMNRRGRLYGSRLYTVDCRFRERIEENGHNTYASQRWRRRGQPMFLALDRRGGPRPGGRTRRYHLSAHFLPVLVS
FN deposit inh: fibronectin deposition inhibition; inhibition, % at 12.6 µM; AH1F fibroblasts, Alexa488-fibronectin deposition fluorescence, overnight; 0.086% of 350,000 active;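 active = mean inhibition across replicates of 30% or more, regardless of how many single replicates reach that level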;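 note: positive control wells lacked labelled fibronectin entirely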
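Material – AH1F fibroblast monolayer, labelled fibronectin deposition · Reagent – labelled fibronectin 24 nM · Timing – 1 h adhesion, overnight exposure · Measured by – fluorescence at 485 nm excitation, 525 nm emission · Read-out – inhibition of fibronectin deposition signal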
PDI inh: PDI (human) enzyme inhibition | P07237 | PDI insulin aggregation turbidity, A650, 90 min | inhibition, % at 10 µM | 0.052% of 350,000 active | AID 588391;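 active = mean inhibition across replicates of 30% or more, whatever share of single replicates reach that level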
Target sequence (P07237 whole entry, looked up): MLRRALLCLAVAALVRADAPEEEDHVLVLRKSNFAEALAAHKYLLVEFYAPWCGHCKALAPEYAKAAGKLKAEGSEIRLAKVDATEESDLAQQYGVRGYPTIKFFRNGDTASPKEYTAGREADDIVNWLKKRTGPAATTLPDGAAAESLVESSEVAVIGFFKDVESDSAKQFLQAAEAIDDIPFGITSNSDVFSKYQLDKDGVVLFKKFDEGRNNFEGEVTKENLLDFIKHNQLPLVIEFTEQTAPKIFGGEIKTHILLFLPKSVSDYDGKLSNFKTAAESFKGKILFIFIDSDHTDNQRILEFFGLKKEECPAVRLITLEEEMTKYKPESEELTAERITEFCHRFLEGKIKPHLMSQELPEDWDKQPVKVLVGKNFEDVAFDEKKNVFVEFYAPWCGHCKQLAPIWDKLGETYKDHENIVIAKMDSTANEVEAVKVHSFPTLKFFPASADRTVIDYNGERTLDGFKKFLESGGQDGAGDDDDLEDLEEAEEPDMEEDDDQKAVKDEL
ARNT TACC3 PPI: disrupts binding between human ARNT and TACC3; AlphaScreen His-ARNT PAS-B/GST-TACC3 binding, luminescence; TACC3 fragment carries E629A point mutation; AID 623870; Q9Y6A5; 0.66% of 390,000 active; inhibition, % at 9.99 µM;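 active = mean inhibition of replicates at least 50% and at least half of replicates each reaching 50%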;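 note: 0% = complete ARNT plus TACC3 wells and 100% = ARNT alone without TACC3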
MLL AF4-AF9 inh: MLL-AF4/AF9 protein interaction inhibition; P42568; AlphaScreen, biotin-AF4 peptide binding to FLAG-AF9; inhibition, % at 10 µM; 0.47% of 350,000 active;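 active = every replicate reaching a set inhibition limit, whatever the replicate mean, cut at about 25% in these data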;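 note: 0% = plate neutral control median and 100% = total signal loss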
ERp5 block: inhibitors of human ERp5; ERp5 insulin aggregation, absorbance 650 nm, 90 min; inhibition, % at 9.99 µM; 0.05% of 350,000 active;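 active = mean replicate inhibition above about 25%, with every replicate also reaching it, limit read from the data, passing the limit was not always enough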
Active calls of the source: *; · = no result given; ! = a repeat was not active.

SMILES	FGF22 binding	FN deposit inh	PDI inh	ARNT TACC3 PPI	MLL AF4-AF9 inh	ERp5 block
COc1ccc(S(=O)(=O)N(C)C[C@H]2Oc3c(NS(=O)(=O)c4cccs4)cccc3C(=O)N([C@@H](C)CO)C[C@@H]2C)cc1	·	·	·	·	-1.0	-0.9
CC(=O)N(C)C[C@H]1Oc2ccc(N)cc2CC(=O)N(C)C[C@@H]1C	·	1.6	·	·	·	·
COc1ccccc1NC(=O)CSc1ccc2nnc(-c3ccccn3)n2n1	0.1	0.9	-0.6	19.2	-6.5	6.8
C[C@@H]1CCCCO[C@@H](CN(C)C(=O)Nc2cccc3ccccc23)[C@H](C)CN([C@@H](C)CO)C(=O)c2cc(NC(=O)Nc3ccc4c(c3)OCO4)ccc2O1	·	·	·	-5.1	-0.8	4.1
CC(=O)N1CCN(C(=O)c2cc(S(=O)(=O)Nc3ccc(S(C)(=O)=O)cc3)ccc2Cl)CC1	43.6*	0.6	9.8	-7.0	-10.1	-0.2
C[C@H](CO)N1C[C@H](C)[C@@H](CN(C)Cc2ccc(C(=O)O)cc2)Oc2ccc(NC(=O)C3CC3)cc2C1=O	-0.7	·	·	7.8	2.7	-0.2
O=C(NCCc1ccccc1)c1n[nH]c(=O)c2ccccc12	43.2*	-19.4	-0.9	9.9	-0.6	-1.5
COc1cc2c(c3ccccc13)CCCC2=O	43.2*	4.8	5.8	-16.9	-2.4	-8.0
O=C(COC(=O)Cc1ccc(Cl)cc1)Nc1ccccc1F	0.1	1.8	1.1	-2.1	-4.0	2.7
CCNc1ccc(C(=O)OCC(=O)N(Cc2ccccc2)C(C)(C)C)cc1[N+](=O)[O-]	43.0*	1.1	3.9	-5.0	0.6	2.1
CCNC(=O)OCc1cn(-c2ccccc2)nn1	43.6*	-9.6	23.8	-0.1	-1.8	-2.7
O=C(NCCc1c[nH]c2ccccc12)c1ccc(Br)o1	2.3*	12.7	0.0	3.7	2.3	-6.5
O=[N+]([O-])c1ccccc1S(=O)(=O)N1CCN(Cc2ccc(OCCO)cc2)CC1	0.0	·	·	3.2	5.2	-1.7
COCC(=O)N1CC2(C1)CN(Cc1ccccc1F)[C@H](CO)c1[nH]c3cc(OC)ccc3c12	0.0	-1.0	·	·	-0.3	33.6*
CN1CCN(C(=O)c2cc(Oc3c(F)c(F)c(F)c(F)c3F)cc(C(=O)N3CCN(C)CC3)c2)CC1	43.8*	-1.0	19.0	-6.5	-2.9	5.4
O=c1cc[nH]c2c1ccc1c(=O)cc[nH]c12	-0.1	5.5	9.5	73.9*	0.1	-2.2
COC(=O)CSc1ccc2nnc(-c3ccc(F)cc3)n2n1	0.2	·	-1.8	0.6	4.5	3.9
C[C@H]1CN([C@@H](C)CO)S(=O)(=O)c2ccc(/C=C/c3ccccc3)cc2O[C@@H]1CN(C)C(=O)CN1CCOCC1	-0.3	·	·	2.2	5.8	1.3
Cc1cccc(C)c1-n1cccc1/C=C1/C(=N)N2C(=NC1=O)SN=C2S(C)(=O)=O	43.7*	0.4	-5.6	1.3	-4.4	-5.9
O=C(NCC1CC1)[C@H]1[C@H](CO)[C@H]2Cn3c(ccc(-c4cccnc4)c3=O)[C@@H]1N2C(=O)C1CCCC1	·	0.5	·	·	-3.5	6.2
C[C@@H]1CCCCO[C@@H](CN(C)C(=O)NC2CCCCC2)[C@H](C)CN([C@H](C)CO)C(=O)c2cc(NC(=O)C3CCCCC3)ccc2O1	-1.1	·	·	-3.9	-2.0	-17.0
O/N=C/c1ccccc1Oc1ccc(Cl)cc1	1.1	·	-5.8	-1.1	-0.6	3.3
Cc1ccc(NC(=S)NN2CCN(C)CC2)c(C)c1	43.4*	5.0	1.2	·	-2.1	-6.0
COc1cccc(CN2[C@H](CO)[C@@H]3c4ccccc4N(C(=O)C4CC4)C[C@@H]32)c1	0.3	·	·	2.9	-0.8	-0.5
CN(C)c1ncc(S(=O)(=O)c2ccccc2)c(-c2ccccc2Cl)n1	·	3.4	3.9	-5.8	·	·
SMILES	FGF22 binding	FN deposit inh	PDI inh	ARNT TACC3 PPI	MLL AF4-AF9 inh	ERp5 block
O=C(COC(=O)c1ccc(S(=O)(=O)Nc2ccccc2)cc1)NCCC1=CCCCC1	43.6*	-0.5	-2.9	-3.5	-1.9	-0.3
Cc1noc(C)c1NC(=O)Nc1ccc2c(c1)C(=O)N([C@H](C)CO)C[C@H](C)[C@H](CN(C)S(=O)(=O)c1ccccc1)OCCCC[C@@H](C)O2	·	-3.5	·	-1.9	-1.8	3.8
COc1ccc(NC(=O)C(c2ccccc2)c2ccccc2)cn1	43.2*	-1.8	-3.2	-1.3	-1.8	1.2
COc1ccc(Cl)cc1S(=O)(=O)N1CCN=C1c1ccccc1	0.0	-5.4	-8.2	32.1	0.1	2.3
COc1cccc(/C=N/NC(=O)C(=O)N/N=C/c2cccc(OC)c2O)c1O	0.0	0.4	0.6	40.3	-1.8	1.5
CCNC(=O)[C@H]1[C@H](CO)[C@H]2Cn3c(ccc(-c4ccc(F)cc4)c3=O)[C@H]2N1C	·	-1.6	·	·	·	·
Fc1ccc(Nc2c3c(nc4ccccc24)CCC3)cc1	1.5*	-15.1	-6.0	1.0	5.9	-9.4
Cc1ccc(C2=NN(S(=O)(=O)c3ccccc3)C(c3ccco3)C2)cc1 (centres undefined)	0.0	-3.7	0.5	·	6.3	3.1
O=C(O)Cc1cccc(=O)c(O)c1C(=O)O	·	·	-7.4	93.2*	·	·
CS(=O)(=O)N1CCCCC1c1cc(C(=O)Nc2ccc3c(c2)OCO3)no1 (centres undefined)	-0.2	2.4	-0.4	·	-1.0	0.7
C[C@@H]1CN([C@H](C)CO)C(=O)c2cccc(NC(=O)Nc3ccc(F)cc3)c2O[C@H]1CN(C)Cc1ccc(Oc2ccccc2)cc1	0.1	·	·	11.4	4.0	1.5
COc1ccc(NC(=O)N[C@@H]2CC[C@H](CCNC(=O)Cc3ccncc3)O[C@H]2CO)cc1	0.1	-10.5	·	10.2	0.6	2.7
Cc1cccc(S(=O)(=O)N[C@@H]2CC[C@H](CCNC(=O)CCN3CCCCC3)O[C@@H]2CO)c1	-0.3	13.7	·	-8.8	-1.4	-6.6
CCOc1cc(/C=C(/C#N)c2nc3ccccc3[nH]2)ccc1OCc1ccc(C(=O)O)o1	·	-3.5	0.0	59.0*	·	·
O=S1(=O)N=C(N(CCO)/N=C/c2ccncc2)c2ccccc21	0.1	-5.7	0.1	71.9*	-7.9	-0.6
O=C(C[C@@H]1C[C@@H]2c3cc(NC(=O)NC4CCCC4)ccc3O[C@@H]2[C@@H](CO)O1)NCc1ccc2c(c1)OCO2	0.0	·	·	-6.9	-0.4	-2.1
